Source: ChEMBL document CHEMBL3525937, “Drug efflux transporter multidrug resistance-associated protein 5 affects sensitivity of pancreatic cancer cell lines to the nucleoside anticancer drug 5-fluorouracil” (Drug Metab Dispos, 2011)
Active and inactive are the calls of the source. The calls are words filed in the database; no cut-off is given here.

Tests used:
COLO357 = experiment: Cytotoxicity against human Colo-357 cells expressing MRP5 assessed as cell killing after 48 hrs using propidium iodide staining by cytofluorometric analysis; format: functional, cell-based
How it was run: (§1)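 Colo-357 cells stably transfected with pcDNA3.1/hygro-MRP5 or empty vector were cultured with 5-FU (1–33 M) for 48 h. Cells were harvested, stained with 2 g/ml propidium iodide in PBS for 5 min at 4°C in the dark, and PI uptake was read by flow cytometry (10,000 cells, debris gated out). Values are the percentage of dead cells from three assays in triplicate.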

[1] = Cytotoxicity against human Patu-S cells by crystal violet staining; format: functional, cell-based
How it was run: (§2)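 Cells plated at 5000–10,000 per well and left 24 h, then exposed to drug in medium for the set time at 37°C, 5% CO2. Washed with PBS, fixed 15 min in 4% paraformaldehyde and stained 5 min with 0.5% crystal violet in methanol. Lysed in 1% SDS, OD read at 570 nm with untreated cells as 100%. IC50 fitted by nonlinear sigmoidal regression over at least five concentrations, each in triplicate; three independent experiments.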

[2] = Cytotoxicity against human Colo-357 cells assessed as cell killing at 33 uM after 48 hrs using propidium iodide staining by cytofluorometric analysis; format: functional, COLO357; how it was run: as §1
[3] = Cytotoxicity against human Patu-T cells by crystal violet staining; format: functional, cell-based; conditions: PaTu 8988t; how it was run: as §2
[4] = Induction of BCRP expression in human Patu-T cells after 6 months by RT-PCR analysis relative to control; format: ADME, cell-based; conditions: patu 8988t, 4383 h
How it was run: (§3)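 Patu-8988T cells were cultured 6 months with increasing 5-FU, then kept at least 1 week drug-free. Transcripts were quantified by real-time RT-PCR on 20 ng cDNA with a Tris/KCl/MgCl2 platinum Taq master mix and ROX reference. Expression is reported relative to untreated parental Patu-T cells.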

MRP5 [5] = experiment: Induction of MRP5 expression in human MRP5 vector transfected Colo-357 cells by RT-PCR analysis relative to control; format: cell-based, COLO357; conditions: Colo-357 cells transfected with human MRP5 vector, read-out: FC
How it was run: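 Colo-357 cells were transfected with pcDNA3.1/hygro-MRP5 or empty vector, split after 48 h and selected in hygromycin B. MRP5 mRNA was measured by quantitative real-time RT-PCR (20 ng cDNA) relative to the vector-only clone.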

[6] = Cytotoxicity against human MRP5 knockdown Patu-02 cells assessed as increase of cell death at 3.3 uM after 48 hrs using propidium iodide staining by cytofluorometric analysis; format: functional
How it was run: (§4)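 Patu-02 cells stably transfected with an MRP5 siRNA expression vector or empty vector (hygromycin B selected, single-cell cloned, RT-PCR screened) were exposed to 5-FU (3.3–100 M) for 48 h. Cell death was measured as PI uptake (2 g/ml, 5 min, 4°C, dark) by flow cytometry on 10,000 gated cells. Three assays were run in triplicate.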

[7] = Cytotoxicity against human Patu-02 cells assessed as increase of cell death at 33 uM after 48 hrs using propidium iodide staining by cytofluorometric analysis; format: functional; how it was run: as §4
[8] = Cytotoxicity against human MRP5 knockdown Patu-02 cells assessed as increase of cell death at 100 uM after 48 hrs using propidium iodide staining by cytofluorometric analysis; format: functional; how it was run: as §4
[9] = Cytotoxicity against human MRP5 knockdown Patu-02 cells assessed as increase of cell death at 10 uM after 48 hrs using propidium iodide staining by cytofluorometric analysis; format: functional; how it was run: as §4
[10] = Cytotoxicity against human MRP5 knockdown Patu-02 cells assessed as increase of cell death at 33 uM after 48 hrs using propidium iodide staining by cytofluorometric analysis; format: functional; how it was run: as §4
[11] = target: T1, ATP-binding cassette sub-family C member 5 (Homo sapiens, UniProt O15440); experiment: Activity at MRP5 in human Colo-357 cells assessed as increase of drug efflux after 60 mins relative to wild type cells; format: ADME, cell-based; conditions: colo357, 1 h
T1 sequence (O15440 whole entry): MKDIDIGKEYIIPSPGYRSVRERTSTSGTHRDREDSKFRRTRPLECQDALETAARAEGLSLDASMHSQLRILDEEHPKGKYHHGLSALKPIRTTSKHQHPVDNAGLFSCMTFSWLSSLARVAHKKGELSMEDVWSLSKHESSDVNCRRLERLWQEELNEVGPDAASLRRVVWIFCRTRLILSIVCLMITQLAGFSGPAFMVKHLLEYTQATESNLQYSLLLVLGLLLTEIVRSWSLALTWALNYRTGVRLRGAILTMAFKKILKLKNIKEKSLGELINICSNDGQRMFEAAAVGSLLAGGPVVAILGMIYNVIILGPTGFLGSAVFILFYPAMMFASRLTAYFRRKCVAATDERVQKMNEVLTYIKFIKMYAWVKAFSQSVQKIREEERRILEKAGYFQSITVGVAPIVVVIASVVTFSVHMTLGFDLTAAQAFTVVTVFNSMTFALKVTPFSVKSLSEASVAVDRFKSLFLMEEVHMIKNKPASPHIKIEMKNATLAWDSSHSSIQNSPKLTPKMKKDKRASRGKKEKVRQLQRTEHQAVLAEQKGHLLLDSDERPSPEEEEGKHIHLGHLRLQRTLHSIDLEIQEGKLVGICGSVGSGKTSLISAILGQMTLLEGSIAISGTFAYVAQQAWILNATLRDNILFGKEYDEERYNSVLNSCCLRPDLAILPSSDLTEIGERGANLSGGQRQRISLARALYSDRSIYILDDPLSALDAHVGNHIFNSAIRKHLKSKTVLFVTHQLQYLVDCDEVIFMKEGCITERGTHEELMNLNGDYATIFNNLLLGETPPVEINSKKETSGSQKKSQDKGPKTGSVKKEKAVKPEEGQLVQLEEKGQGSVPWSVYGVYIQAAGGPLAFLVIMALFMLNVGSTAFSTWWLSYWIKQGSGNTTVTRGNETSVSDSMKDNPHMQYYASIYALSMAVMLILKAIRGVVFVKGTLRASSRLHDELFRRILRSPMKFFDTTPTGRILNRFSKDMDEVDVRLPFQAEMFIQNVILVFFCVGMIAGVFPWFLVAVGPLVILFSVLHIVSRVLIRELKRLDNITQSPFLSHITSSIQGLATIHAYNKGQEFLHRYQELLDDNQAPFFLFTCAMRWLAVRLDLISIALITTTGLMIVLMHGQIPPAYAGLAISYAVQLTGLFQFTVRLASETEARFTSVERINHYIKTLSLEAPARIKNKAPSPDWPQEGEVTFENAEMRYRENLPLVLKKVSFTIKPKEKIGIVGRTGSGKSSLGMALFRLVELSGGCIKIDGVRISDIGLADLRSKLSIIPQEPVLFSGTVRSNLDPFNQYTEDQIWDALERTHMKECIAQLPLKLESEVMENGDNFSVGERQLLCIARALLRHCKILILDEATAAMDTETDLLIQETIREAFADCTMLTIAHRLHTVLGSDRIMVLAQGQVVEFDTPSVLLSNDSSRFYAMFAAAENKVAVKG
How it was run: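 Transfected Colo-357 cells seeded in triplicate were preloaded 2 h with [14C]5-FU in energy-depletion medium (glucose-free, pyruvate-free, sodium azide). After two washes, medium was switched to ordinary drug-free growth medium, and medium radioactivity was sampled at time points over 60 min. Results are expressed as released radioactivity relative to radioactivity accumulated during loading.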

[12] = Cytotoxicity against human Colo-357 cells expressing MRP5 assessed as cell killing at 33 uM after 48 hrs using propidium iodide staining by cytofluorometric analysis; format: functional, COLO357; how it was run: as §1
[13] = Cytotoxicity against human Patu-02 cells assessed as increase of cell death at 10 uM after 48 hrs using propidium iodide staining by cytofluorometric analysis; format: functional; how it was run: as §4
[14] = Cytotoxicity against human Colo-357 cells assessed as cell killing at 3 uM after 48 hrs using propidium iodide staining by cytofluorometric analysis; format: functional, COLO357; how it was run: as §1
DAN-G = experiment: Cytotoxicity against human DAN-G cells by crystal violet staining; format: functional, cell-based; how it was run: as §2
[15] = Cytotoxicity against human Aspc-1 cells by crystal violet staining; format: functional, cell-based; conditions: ASPC1; how it was run: as §2
[16] = Cytotoxicity against human T3M4 cells by crystal violet staining; format: functional, cell-based; how it was run: as §2
[17] = Cytotoxicity against human Colo-357 cells expressing MRP5 assessed as cell killing at 10 uM after 48 hrs using propidium iodide staining by cytofluorometric analysis; format: functional, COLO357; how it was run: as §1
[18] = Cytotoxicity against human Colo-357 cells expressing MRP5 assessed as cell killing at 1 uM after 48 hrs using propidium iodide staining by cytofluorometric analysis; format: functional, COLO357; how it was run: as §1
[19] = Cytotoxicity against human Colo-357 cells assessed as cell killing at 1 uM after 48 hrs using propidium iodide staining by cytofluorometric analysis; format: functional, COLO357; how it was run: as §1
PaTu 8988t = experiment: Induction of thymidylate synthase expression in human Patu-T cells after 6 months by RT-PCR analysis relative to control; format: functional, cell-based; how it was run: as §3
[20] = Cytotoxicity against human Colo-357 cells expressing MRP5 assessed as cell killing at 3 uM after 48 hrs using propidium iodide staining by cytofluorometric analysis; format: functional, COLO357; how it was run: as §1
[21] = Cytotoxicity against human Colo-357 cells by crystal violet staining; format: functional, cell-based; conditions: COLO357; how it was run: as §2
[22] = target: T1, ATP-binding cassette sub-family C member 5; experiment: Activity at MRP5 in human Colo-357 cells assessed as decrease of drug accumulation after 2 hrs relative to wild type cells; format: ADME, cell-based; parameters: scale not given: the % may be the effect or the level left; conditions: colo357, 2 h
How it was run: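 Stably transfected Colo-357 (pcDNA3.1/hygro-MRP5 vs empty vector, hygromycin B selected), subconfluent, seeded in triplicate, grown overnight, then incubated at 37°C with 7.6 M [14C]5-FU (0.4 Ci/ml, 52 mCi/mmol) for timed intervals. Washed with ice-cold PBS, lysed in 0.2% SDS, scintillation counted, normalised to protein.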

[23] = Cytotoxicity against human PANC1 cells by crystal violet staining; format: functional, cell-based; conditions: PANC-1; how it was run: as §2
[24] = Cytotoxicity against human 5-FU-resistant Patu-T cells by crystal violet staining; format: functional, cell-based; conditions: PaTu 8988t
How it was run: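 Patu-8988T subclones were selected with rising 5-FU over 6 months, then kept drug-free at least 1 week. Cells were plated at 5000–10,000/well, left 24 h, then drug-exposed. They were fixed in 4% paraformaldehyde, stained with 0.5% crystal violet in methanol, lysed in 1% SDS, and read at OD 570 nm against untreated cells (100%). At least five concentrations were tested in triplicate, and IC50 was obtained by sigmoidal nonlinear regression.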

MRP5 [25] = experiment: Induction of MRP5 expression in human Patu-T cells after 6 months by RT-PCR analysis relative to control; format: cell-based, PaTu 8988t; conditions: read-out: FC; how it was run: as §3
[26] = Cytotoxicity against human Colo-357 cells assessed as cell killing at 10 uM after 48 hrs using propidium iodide staining by cytofluorometric analysis; format: functional, COLO357; how it was run: as §1
MRP4 = experiment: Induction of MRP4 expression in human Patu-T cells after 6 months by RT-PCR analysis relative to control; format: cell-based, PaTu 8988t; conditions: read-out: FC; how it was run: as §3
[27] = Cytotoxicity against human Patu-02 cells by crystal violet staining; format: functional, cell-based; how it was run: as §2
[28] = Cytotoxicity against human Patu-02 cells assessed as increase of cell death at 3.3 uM after 48 hrs using propidium iodide staining by cytofluorometric analysis; format: functional; how it was run: as §4
[29] = Cytotoxicity against human Patu-02 cells assessed as increase of cell death at 100 uM after 48 hrs using propidium iodide staining by cytofluorometric analysis; format: functional; how it was run: as §4

## O=c1[nH]cc(F)c(=O)[nH]1 [FLUOROURACIL]
COLO357
  Activity: inactive
[1]
  IC50: 2930 nM
[2]
  Activity: 53%
[3]
  IC50: 2080 nM
[4]
  Activity: Not Active
MRP5 [5]
  fold induction: 4.3
[6]
  Activity: 36%
[7]
  Activity: 63%
[8]
  Activity: 94%
[9]
  Activity: 53%
[10]
  Activity: 80%
[11]
  fold change (FC): 2.1
[12]
  Activity: 44.9%
[13]
  Activity: 27%
[14]
  Activity: 45.4%
DAN-G
  IC50: 4.38 µM
[15]
  IC50: 2970 nM
[16]
  IC50: 330 nM
[17]
  Activity: 39.1%
[18]
  Activity: 16.4%
[19]
  Activity: 26.4%
PaTu 8988t
  Activity: inactive
[20]
  Activity: 31.2%
[21]
  IC50: 2050 nM
[22]
  Activity: 59.2%
[23]
  IC50: 3.94 µM
[24]
  IC50: 33.2 µM
MRP5 [25]
  fold induction at 4383 h: 2.4
[26]
  Activity: 54.6%
MRP4
  fold induction at 4383 h: 2.5
[27]
  IC50: 3.95 µM
[28]
  Activity: 10%
[29]
  Activity: 66%

## Nc1ccn([C@@H]2O[C@H](CO)[C@@H](O)C2(F)F)c(=O)n1 [GEMCITABINE]
[1]
  IC50: 3.2 nM
[3]
  IC50: 2.8 nM
DAN-G
  IC50: 0.0034 µM
[15]
  IC50: 4 nM
[16]
  IC50: 1.5 nM
[21]
  IC50: 0.36 nM
[23]
  IC50: 0.001 µM
[27]
  IC50: 0.0034 µM

## Sc1ncnc2nc[nH]c12 [MERCAPTOPURINE ANHYDROUS]
[1]
  IC50: 11100 nM
[3]
  IC50: 4090 nM
DAN-G
  IC50: 4.06 µM
[15]
  IC50: 2450 nM
[16]
  IC50: 2630 nM
[21]
  IC50: 6120 nM
[23]
  IC50: 6.39 µM
[27]
  IC50: 9.69 µM

## Nc1nc2[nH]cnc2c(=S)[nH]1 [THIOGUANINE]
[1]
  IC50: 2210 nM
[3]
  IC50: 3430 nM
DAN-G
  IC50: 4.32 µM
[15]
  IC50: 2800 nM
[16]
  IC50: 1280 nM
[21]
  IC50: 2090 nM
[23]
  IC50: 8.31 µM
[27]
  IC50: 2.26 µM
